Test results taken from article PMC7425423 (Brain Communications, 2020).

System: T98G, U87MG and E98
Assay: Viability after Gefitinib
Type: cell-based, human
Conditions: 72 hours, 10 µM
In short: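 Cells were seeded at 3–5 × 10³/well in 96-well plates and allowed to attach. After 24 h the test compound was added, and viability was read at 72 h by CellTiter-Glo luminescence, normalized as % of control. U87MG and E98 were grown in DMEM and T98G in Eagle MEM, each with 10% heat-inactivated FBS, at 37°C and 5% CO2.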

## COc1cc2ncnc(Nc3ccc(F)c(Cl)c3)c2cc1OCCCN1CCOCC1 [Gefitinib]
  sensitivity of cell lines (viability): resistance
